Active and inactive are the calls of the source. The calls are words filed in the database; no cut-off is given here.
Assays:
[1] = biological target: T1, Angiotensin-converting enzyme (Rattus norvegicus) (UniProt P47820); experiment: In vivo inhibition of Angiotensin I converting enzyme at 100ug/Kg in anaesthetized rats;o denotes 'Inactive'; type: organism-based
T1 sequence (whole entry): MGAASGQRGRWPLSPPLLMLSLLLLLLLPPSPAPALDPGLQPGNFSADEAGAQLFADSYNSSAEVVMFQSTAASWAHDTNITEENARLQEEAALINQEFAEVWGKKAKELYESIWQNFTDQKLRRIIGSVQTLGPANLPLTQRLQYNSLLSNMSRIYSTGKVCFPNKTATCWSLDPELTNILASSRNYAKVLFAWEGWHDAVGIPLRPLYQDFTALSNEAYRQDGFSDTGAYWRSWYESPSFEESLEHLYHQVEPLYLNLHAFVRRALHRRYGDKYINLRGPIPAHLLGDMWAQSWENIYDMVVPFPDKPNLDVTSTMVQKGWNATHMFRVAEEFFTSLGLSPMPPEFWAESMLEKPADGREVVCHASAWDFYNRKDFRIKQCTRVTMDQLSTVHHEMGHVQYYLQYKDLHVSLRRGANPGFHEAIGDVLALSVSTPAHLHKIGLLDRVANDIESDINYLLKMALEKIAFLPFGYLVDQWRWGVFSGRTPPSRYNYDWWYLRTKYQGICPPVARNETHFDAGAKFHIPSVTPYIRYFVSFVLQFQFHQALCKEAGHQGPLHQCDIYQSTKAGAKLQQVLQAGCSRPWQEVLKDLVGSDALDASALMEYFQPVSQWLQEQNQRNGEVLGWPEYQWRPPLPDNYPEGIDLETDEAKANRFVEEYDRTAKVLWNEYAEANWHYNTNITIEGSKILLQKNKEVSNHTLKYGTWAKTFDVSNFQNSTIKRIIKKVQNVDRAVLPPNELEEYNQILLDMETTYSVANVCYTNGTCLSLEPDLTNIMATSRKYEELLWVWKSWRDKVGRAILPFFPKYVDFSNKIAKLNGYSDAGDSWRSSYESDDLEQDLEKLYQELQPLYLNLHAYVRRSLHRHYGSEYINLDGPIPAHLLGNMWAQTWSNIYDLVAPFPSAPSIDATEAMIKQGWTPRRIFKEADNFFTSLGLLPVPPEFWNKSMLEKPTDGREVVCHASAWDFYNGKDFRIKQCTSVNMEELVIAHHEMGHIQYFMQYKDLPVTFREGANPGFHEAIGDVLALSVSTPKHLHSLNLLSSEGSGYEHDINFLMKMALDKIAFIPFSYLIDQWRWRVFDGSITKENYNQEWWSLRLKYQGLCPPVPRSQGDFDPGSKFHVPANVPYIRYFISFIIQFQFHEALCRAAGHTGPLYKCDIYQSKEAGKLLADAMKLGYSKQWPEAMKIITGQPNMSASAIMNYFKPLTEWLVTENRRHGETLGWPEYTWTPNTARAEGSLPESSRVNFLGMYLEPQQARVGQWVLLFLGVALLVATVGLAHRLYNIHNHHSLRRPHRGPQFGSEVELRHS
Summary of the method: (§1)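 Sprague–Dawley rats under inactin (100 mg/kg) or dial urethane; carotid and jugular cannulas, arterial blood pressure recorded. Angiotensin I response as percent of control; ID50 by linear regression.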

[2] = biological target: T1, Angiotensin-converting enzyme (Rattus norvegicus); experiment: Compound was tested for bradykinin potentiation at 0.1 ug/kg dose; type: functional
[3] = biological target: T1, Angiotensin-converting enzyme (Rattus norvegicus); experiment: (§2) In vivo inhibition of Angiotensin I converting enzyme in anaesthetized rats; type: organism-based; summary of the method: as §1
[4] = biological target: T1, Angiotensin-converting enzyme (Rattus norvegicus); experiment: as §2; type: organism-based; remark: listed apart in the source
[5] = biological target: T2, Angiotensin-converting enzyme (Oryctolagus cuniculus) (UniProt P12822); experiment: In vitro inhibition of Angiotensin I converting enzyme relative to captopril(=1)
T2 sequence (whole entry): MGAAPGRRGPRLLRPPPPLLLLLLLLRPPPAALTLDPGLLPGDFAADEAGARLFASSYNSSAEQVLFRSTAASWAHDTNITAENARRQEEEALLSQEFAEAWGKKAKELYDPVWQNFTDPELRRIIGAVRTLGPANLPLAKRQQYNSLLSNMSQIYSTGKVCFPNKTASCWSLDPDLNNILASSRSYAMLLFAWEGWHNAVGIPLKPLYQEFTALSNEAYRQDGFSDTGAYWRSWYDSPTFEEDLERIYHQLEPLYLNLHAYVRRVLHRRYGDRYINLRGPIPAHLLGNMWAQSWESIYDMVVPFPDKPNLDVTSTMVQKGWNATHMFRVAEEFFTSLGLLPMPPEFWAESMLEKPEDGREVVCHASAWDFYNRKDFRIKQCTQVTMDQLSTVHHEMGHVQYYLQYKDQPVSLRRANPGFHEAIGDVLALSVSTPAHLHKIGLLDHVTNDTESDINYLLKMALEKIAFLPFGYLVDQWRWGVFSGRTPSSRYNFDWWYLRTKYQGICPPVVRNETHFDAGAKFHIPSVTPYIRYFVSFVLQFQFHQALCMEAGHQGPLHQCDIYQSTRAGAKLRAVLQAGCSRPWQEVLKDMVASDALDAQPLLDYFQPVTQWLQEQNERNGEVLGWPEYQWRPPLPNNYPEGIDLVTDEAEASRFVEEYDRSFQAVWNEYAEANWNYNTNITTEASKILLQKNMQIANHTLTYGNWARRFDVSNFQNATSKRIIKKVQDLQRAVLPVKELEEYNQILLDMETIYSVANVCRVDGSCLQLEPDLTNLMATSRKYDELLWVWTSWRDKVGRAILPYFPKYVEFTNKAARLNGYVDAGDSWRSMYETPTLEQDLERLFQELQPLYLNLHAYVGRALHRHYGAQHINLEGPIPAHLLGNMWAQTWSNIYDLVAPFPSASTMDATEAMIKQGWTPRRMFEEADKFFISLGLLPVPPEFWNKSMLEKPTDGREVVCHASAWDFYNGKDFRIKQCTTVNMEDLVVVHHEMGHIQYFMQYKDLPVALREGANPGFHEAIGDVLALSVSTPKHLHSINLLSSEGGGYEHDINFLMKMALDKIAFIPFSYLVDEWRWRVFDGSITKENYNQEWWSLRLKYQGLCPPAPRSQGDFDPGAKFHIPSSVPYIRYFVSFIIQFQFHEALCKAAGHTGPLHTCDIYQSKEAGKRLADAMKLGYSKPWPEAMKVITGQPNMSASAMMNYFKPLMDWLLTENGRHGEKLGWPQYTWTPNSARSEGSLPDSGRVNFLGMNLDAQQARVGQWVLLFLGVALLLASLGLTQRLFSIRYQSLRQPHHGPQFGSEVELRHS
Summary of the method: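 Crude ACE from rabbit lung acetone powder extracted in 50 mM potassium phosphate pH 8.3, spun 40000g. Final assay: 100 mM phosphate pH 8.3, 300 mM NaCl, 5 mM hippuryl-His-Leu; enzyme added last, 30 min at 37 °C, stopped with HCl. Hippuric acid extracted into EtOAc, dried, redissolved in water, read by absorbance.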

Rattus norvegicus [6] = experiment: Compound was tested orally on the spontaneous hypertensive rat and blood pressure noted at half-hour interval; type: functional
Summary of the method: (§3)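 Spontaneously hypertensive rats; drug in 0.4% methylcellulose, or water, saline or 5% ethanol. Aortic catheter via caudal artery under ether, rats conscious in restrainers; pressure averaged over 30 min, heart rate from pulse trace. Dosed after about 90 min, usually followed for 4 h.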

Rattus norvegicus [7] = experiment: Compound was tested for bradykinin potentiation at 0.1 ug/kg dose.; type: functional
[8] = biological target: T1, Angiotensin-converting enzyme (Rattus norvegicus); experiment: In vivo inhibition of Angiotensin I converting enzyme at 100ug/Kg in anaesthetized rats;z denotes 'Inactive'; type: organism-based; summary of the method: as §1
[9] = biological target: T1, Angiotensin-converting enzyme (Rattus norvegicus); experiment: In vivo inhibition of Angiotensin I converting enzyme at […] in anaesthetized rats.;z denotes 'Inactive'; type: organism-based; summary of the method: as §1
Rattus norvegicus [10] = species: Rattus norvegicus; experiment: Compound was tested peroral on the spontaneous hypertensive rat; type: functional; summary of the method: as §3
[11] = biological target: T1, Angiotensin-converting enzyme (Rattus norvegicus); experiment: In vivo inhibition of Angiotensin I converting enzyme at […] in anaesthetized rats;z denotes 'Inactive'; type: organism-based; summary of the method: as §1
[12] = biological target: T1, Angiotensin-converting enzyme (Rattus norvegicus); experiment: In vivo inhibition of Angiotensin I converting enzyme at 100 ug/kg in anaesthetized rats; type: organism-based; summary of the method: as §1

| Structure (SMILES) | relative potency [5] | Delta blood pressure [2] [mmHg] | also measured |
| --- | --- | --- | --- |
| CC(CS)C(=O)N1C[C@H](Oc2ccc(Cl)cc2)C[C@H]1C(=O)O (stereo not given in full) |  | 23 | ID50 [1]: inactive |
| CCOCCO[C@@H]1C[C@@H](C(=O)O)N(C(=O)C(C)CS)C1 (stereo not given in full) |  | 45 | ID50 [3]: 0.372 mg/kg |
| CC(CS)C(=O)N1CC2(C[C@H]1C(=O)O)SCCCS2 (stereo not given in full) | 1.07 |  | ID50 [4]: 0.048 mg/kg |
| O=C(O)[C@@H]1CC2(CN1C(=O)CCS)SCCS2 | 2.6 | 38 | ID50 [4]: 0.078 mg/kg |
| CC(CS)C(=O)N1C[C@H](OCCOc2ccccc2)C[C@H]1C(=O)O (stereo not given in full) |  | 9 | ID50 [1]: inactive |
| COC1(OC)C[C@@H](C(=O)O)N(C(=O)C(C)CS)C1 (stereo not given in full) | 0.9 |  |  |
| CO[C@H]1C[C@@H](C(=O)O)N(C(=O)C(C)CS)C1 (stereo not given in full) | 0.53 | 60 | ID50 [3]: 0.073 mg/kg |
| CC(CS)C(=O)N1C[C@H](O)C[C@H]1C(=O)O (stereo not given in full) |  | 48 | ID50 [3]: 0.253 mg/kg |
| CC(CS)C(=O)N1C[C@@H](Sc2ccccc2)C[C@H]1C(=O)O (stereo not given in full) |  | 22 | ID50 [3]: 0.544 mg/kg |
| CC(CS)C(=O)N1C[C@@H](SC2CCCCC2)C[C@H]1C(=O)O (stereo not given in full) |  | 6 | ID50 [8]: Inactive at 100 ug/kg |
| O=C(O)[C@@H]1CC2(CN1C(=O)CCS)SCCCS2 | 1 | 19 | ID50 [4]: 0.01 mg/kg |
| CO/N=C1\C[C@@H](C(=O)O)N(C(=O)C(C)CS)C1 (stereo not given in full) | 1 |  |  |
| COC1=C[C@@H](C(=O)O)N(C(=O)C(C)CS)C1 (stereo not given in full) |  | 52 | ID50 [1]: inactive |
| CC(CS)C(=O)N1C[C@@H](O)C[C@H]1C(=O)O (stereo not given in full) |  | 40 | ID50 [3]: 0.367 mg/kg |
| CC(CS)C(=O)N1C[C@H](OCc2ccccc2)C[C@H]1C(=O)O (stereo not given in full) |  | 47 | ID50 [3]: 0.508 mg/kg |
| CC(CS)C(=O)N1C[C@H](F)C[C@H]1C(=O)O (stereo not given in full) |  | 53 | ID50 [1]: inactive |
| CS[C@H]1C[C@@H](C(=O)O)N(C(=O)C(C)CS)C1 (stereo not given in full) |  |  | ID50 [3]: 0.398 mg/kg |
| CC(CS)C(=O)N1CC2(C[C@H]1C(=O)O)OCCO2 (stereo not given in full) | 1 | 43 | ID50 [4]: 0.065 mg/kg |
| CC(CS)C(=O)N1C[C@@H](SCc2ccccc2)C[C@H]1C(=O)O (stereo not given in full) |  | 5 | ID50 [11]: Inactive at 100 ug/kg |
| CC(CS)C(=O)N1C[C@@H](C#N)C[C@H]1C(=O)O (stereo not given in full) |  | 47 | ID50 [1]: inactive |
| CC(CS)C(=O)N1C[C@@H](N=[N+]=[N-])C[C@H]1C(=O)O (stereo not given in full) | 0.54 |  |  |
| CC(CS)C(=O)N1C[C@@H](F)C[C@H]1C(=O)O (stereo not given in full) |  |  | ID50 [12]: 0.581 mg/kg |

Further lines, with some results ahead:

| relative potency [5] | Structure (SMILES) | Delta blood pressure [2] [mmHg] | also measured |
| --- | --- | --- | --- |
| 1 | CC(CS)C(=O)N1CC2(C[C@H]1C(=O)O)OCC(C)(C)CO2 (stereo not given in full) | 46 | Delta blood pressure (Rattus norvegicus [6]): 25 mmHg; ID50 [4]: 0.359 mg/kg |
| 4 | C[C@H](CS)C(=O)N1CC2(C[C@H]1C(=O)O)SCCS2 |  | SHR delta blood pressure (Rattus norvegicus [6]): 17 dec; Delta blood pressure (Rattus norvegicus [7]): 43 mmHg |
| 0.5 | CO[C@@H]1C[C@@H](C(=O)O)N(C(=O)C(C)CS)C1 (stereo not given in full) |  | ID50 [3]: 1.21 mg/kg |
| 0.56 | CC(CS)C(=O)N1C[C@@H](OCc2ccccc2)C[C@H]1C(=O)O (stereo not given in full) | 40 | ID50 [9]: Inactive at 100 ug/kg |
| 1.26 | CC(CS)C(=O)N1CC2(C[C@H]1C(=O)O)SCCS2 (stereo not given in full) | 34 | SHR delta blood pressure (Rattus norvegicus [6]): 22 dec; ID50 [4]: 0.026 mg/kg; SHR delta blood pressure (Rattus norvegicus [10]): 35 dec |
